Species on record: Cavia porcellus
Test: Beta-Funaltrexamine antagonism of morphine agonism in the presence of compound was determined in Guinea pig ileum at concentration of 20 nM
Assay type: functional
Method in brief: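 Guinea pig ileum protection assay. The protector was added to the tissue 10 min before 20 nM β-FNA, which was applied for 30 min. The tissue was then washed 30 times with intermittent chasing by 500 nM naloxone. The result is the morphine IC50 in treated tissue divided by the morphine IC50 in control tissue of the same preparation, given with SE and n.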

In the case of O=C1CC[C@@]2(O)[C@H]3Cc4ccc(O)c5c4[C@@]2(CCN3CC2CC2)[C@H]1O5 [NALTREXONE], the IC50 ratio is reported as 2.1.
